Measured values taken from ChEMBL document CHEMBL1144116, “Tanikolide, a toxic and antifungal lactone from the marine cyanobacterium Lyngbya majuscula” (J Nat Prod, 1999).
In brackets after ≈: the same amount, converted by molar mass. Activity calls are given as the source filed them. The rule behind the calls is not given here.

Legend:
Candida albicans = assay: Antifungal activity against Candida albicans ATCC 14053 at 100 ug/disk by paper disk agar plate method; format: functional
Summary of the method: (§1)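 Paper disk-agar plate diffusion with 6 mm paper disks, each loaded with 100 µg of sample. Activity is read as the diameter of the zone of inhibition around the disk.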

Pseudomonas aeruginosa = assay: Antibacterial activity against Pseudomonas aeruginosa ATCC 10145 at 100 ug/disk by paper disk agar plate method; format: functional, organism-based; summary of the method: as §1
Escherichia coli = assay: Antibacterial activity against Escherichia coli ATCC 11775 at 100 ug/disk by paper disk agar plate method; format: functional, organism-based; summary of the method: as §1
[1] = test system: Salmonella enterica subsp. enterica; assay: Antibacterial activity against Salmonella choleraesuis subsp. choleraesuis ATCC 14028 at 100 ug/disk by paper disk agar plate method; format: functional, organism-based
Summary of the method: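 Standard paper sensitivity disk-agar plate method with 6 mm disks. Read-out is the diameter of the inhibition zone around the disk.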

Bacillus subtilis = assay: Antibacterial activity against Bacillus subtilis ATCC 6051 at 100 ug/disk by paper disk agar plate method; format: functional, organism-based; summary of the method: as §1
Staphylococcus aureus = assay: Antibacterial activity against Staphylococcus aureus ATCC 12600 at 100 ug/disk by paper disk agar plate method; format: functional, organism-based; summary of the method: as §1
[2] = Toxicity against Artemia salina after 24 hrs; format: organism-based; conditions: in vivo, read-out: LD50
Summary of the method: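 About 15 hatched Artemia salina in ca. 0.5 mL seawater per well with sample in 50 µL EtOH plus 4.5 mL artificial seawater (total ca. 5 mL), several concentrations, duplicate samples and controls. After 24 h at 28 °C, live and dead shrimp counted under dissecting light microscope.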

Biomphalaria glabrata = assay: Molluscicidal activity against Biomphalaria glabrata at 10 mg/mL after 24 hrs; format: functional; conditions: read-out: LD50 (the source's name)
Summary of the method: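 Test snails: Biomphalaria glabrata. Sample stock solutions (10 mg/mL in EtOH) diluted in 10 mL distilled H2O. Snails observed after 24 h and scored dead when no heart beat was detected by dissecting light microscopy.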

Carassius auratus [3] = assay: Norcotic effect against Carassius auratus at 10 ug/mL after 1 hr; format: ADME, organism-based; conditions: in vivo
Summary of the method: (§2)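 Single goldfish (Carassius auratus) per vessel in 50 mL distilled H2O, with sample dilutions added in 50 µL EtOH. Each fish is observed for 1 h. Samples and controls are run in duplicate.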

Carassius auratus [4] = assay: Toxicity against Carassius auratus; format: organism-based; conditions: in vivo; summary of the method: as §2

| SMILES | Activity (Candida albicans) | Activity (Pseudomonas aeruginosa) | Activity (Escherichia coli) | Activity [1] | Activity (Bacillus subtilis) | Activity (Staphylococcus aureus) | LC50 at 24 h [2] [µg/mL] | LC50 (Biomphalaria glabrata) [µg/mL] | Activity (Carassius auratus [3]) | zone of inhibition at 100 µg/disc (Candida albicans; read-out: IZ) [mm] | Activity (Carassius auratus [4]) |
| --- | --- | --- | --- | --- | --- | --- | --- | --- | --- | --- | --- |
| CCCCCCCCC[C@@]1(CO)CC[C@@H](C)C(=O)O1 | inactive | inactive | inactive | inactive | inactive | inactive |  |  |  |  |  |
| CCCCCCCCCCC[C@]1(CO)CCCC(=O)O1 [TANIKOLIDE] |  | inactive | inactive | inactive | inactive | inactive | 3.6 (≈ 12.7 µM) | 9 (≈ 31.6 µM) | Toxic | 13 | Non-toxic |
